Values after ≈ are worked out from the molar mass of the structure shown.
What was measured:
Staphylococcus aureus = test: Antibacterial activity against Staphylococcus aureus UC-76 SA-1; assay type: functional
Procedure, shortened: (§1)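 MIC (μg/mL) by standard broth microtitration dilution following NCCLS M7-A5 for aerobically growing bacteria. Panel: Gram-negative E. coli MC4100 (wild-type) and E. coli Tol C (membrane efflux-pump deficient); Gram-positive Enterococcus faecalis, Staphylococcus aureus and Streptococcus pyogenes.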

Enterococcus faecalis = test: Antibacterial activity against Enterococcus faecalis MGH-2 EF1-1; assay type: functional; procedure, shortened: as §1
Escherichia coli [1] = test: Antibacterial activity against membrane efflux-pump deficient Escherichia coli Tol C EC2549; assay type: functional; procedure, shortened: as §1
Escherichia coli [2] = test: Antibacterial activity against Escherichia coli MC4100 EC2026; assay type: functional; procedure, shortened: as §1
Streptococcus pyogenes = test: Antibacterial activity against Streptococcus pyogenes C-203 SP1-1; assay type: functional; procedure, shortened: as §1
[3] = Inhibition of Escherichia coli H560 DNA gyrase assessed as DNA cleavage

Row | SMILES | MIC (Staphylococcus aureus) [mg/L] | MIC (Enterococcus faecalis) [mg/L] | MIC (Escherichia coli [1]) [mg/L] | MIC (Escherichia coli [2]) [mg/L] | MIC (Streptococcus pyogenes) [mg/L] | IC50 [3] [µM]
1 | CN[C@H]1CCN(c2c(F)cc3c(=O)n(NC)c(=O)n(C4CC4)c3c2Cl)C1 | > 64 | > 64 | 8 (≈ 21 µM) | > 64 | > 64 | –
2 | CC(=O)Nn1c(=O)c2cc(F)c(N3CCC(N)C3)c(Cl)c2n(C2CC2)c1=O (stereo not given) | > 64 | > 64 | 2 (≈ 5.05 µM) | 64 (≈ 162 µM) | > 64 | 10
3 | CC(C)n1c(=O)n(N)c(=O)c2cc(F)c(N3CCC(N)C3)c(Cl)c21 (stereo not given) | > 64 | > 64 | > 64 | > 64 | > 64 | 98
4 | NC1CCN(c2c(F)cc3c(=O)n(N)c(=O)n(-c4ccc(F)cc4F)c3c2Cl)C1 (stereo not given) | > 64 | > 64 | 64 (≈ 150 µM) | > 64 | > 64 | > 100
5 | NC1CCN(c2cc(F)c3c(=O)n(N)c(=O)n(C4CC4)c3c2F)C1 (stereo not given) | > 64 | > 64 | 4 (≈ 11.9 µM) | 32 (≈ 94.9 µM) | > 64 | 17
6 | Cc1c(N2CC[C@@H]([C@H](C)N)C2)c(F)c(C(F)F)c2c(=O)n(N)c(=O)n(C3CC3)c12 | 1 (≈ 2.43 µM) | 1 (≈ 2.43 µM) | 1 (≈ 2.43 µM) | 64 (≈ 156 µM) | 0.25 (≈ 0.608 µM) | 8.2
7 | NC1CCN(c2c(F)c(F)c3c(=O)n(N)c(=O)n(C4CC4)c3c2F)C1 (stereo not given) | 16 (≈ 45 µM) | 32 (≈ 90.1 µM) | 0.5 (≈ 1.41 µM) | 2 (≈ 5.63 µM) | 16 (≈ 45 µM) | 3
8 | Nc1c(F)c(N2CCC(N)C2)c(F)c2c1c(=O)n(N)c(=O)n2C1CC1 (stereo not given) | 32 (≈ 90.8 µM) | 64 (≈ 182 µM) | 1 (≈ 2.84 µM) | 8 (≈ 22.7 µM) | 32 (≈ 90.8 µM) | 21
9 | NCC1CCN(c2c(Cl)cc3c(=O)n(N)c(=O)n(C4CC4)c3c2Cl)C1 (stereo not given) | 4 (≈ 10.4 µM) | 4 (≈ 10.4 µM) | 0.5 (≈ 1.3 µM) | 16 (≈ 41.6 µM) | 2 (≈ 5.2 µM) | 1.2
10 | Cc1c(F)c(N2CC[C@@H]([C@H](C)N)C2)c(C)c2c1c(=O)n(N)c(=O)n2C1CC1 | 0.06 (≈ 0.16 µM) | 0.06 (≈ 0.16 µM) | 0.03 (≈ 0.0799 µM) | 2 (≈ 5.33 µM) | 0.03 (≈ 0.0799 µM) | 0.24
11 | CN[C@H]1CCN(c2c(F)cc3c(=O)n(N)c(=O)n(C4CC4)c3c2Cl)C1 | 16 (≈ 43.5 µM) | 16 (≈ 43.5 µM) | 0.5 (≈ 1.36 µM) | 4 (≈ 10.9 µM) | 8 (≈ 21.8 µM) | 6.1
12 | CCn1c(=O)n(N)c(=O)c2cc(F)c(N3CC[C@H](N)C3)cc21 | > 64 | > 64 | 16 (≈ 52.1 µM) | 64 (≈ 208 µM) | > 64 | 35
13 | N[C@H]1CCN(c2cc3c(cc2F)c(=O)n(N)c(=O)n3CC2CC2)C1 | > 64 | > 64 | 8 (≈ 24 µM) | > 64 | > 64 | 20
14 | O=C(O)c1cn(C2CC2)c2cc(N3CCNCC3)c(F)cc2c1=O [CIPROFLOXACIN] | 4 (≈ 12.1 µM) | 0.4 (≈ 1.21 µM) | – | – | 2 (≈ 6.04 µM) | –

The remaining lines, values ahead:

Row | MIC (Staphylococcus aureus) [mg/L] | MIC (Enterococcus faecalis) [mg/L] | MIC (Escherichia coli [1]) [mg/L] | MIC (Escherichia coli [2]) [mg/L] | MIC (Streptococcus pyogenes) [mg/L] | IC50 [3] [µM] | SMILES
15 | 0.5 (≈ 1.36 µM) | 0.25 (≈ 0.68 µM) | 0.25 (≈ 0.68 µM) | 4 (≈ 10.9 µM) | 0.13 (≈ 0.353 µM) | 0.3 | NCC1CCN(c2c(F)cc3c(=O)n(N)c(=O)n(C4CC4)c3c2Cl)C1 (stereo not given)
16 | 64 (≈ 200 µM) | 32 (≈ 100 µM) | 1 (≈ 3.13 µM) | 8 (≈ 25.1 µM) | 16 (≈ 50.1 µM) | 1.6 | N[C@H]1CCN(c2cc3c(cc2F)c(=O)n(N)c(=O)n3C2CC2)C1
17 | > 64 | > 64 | 2 (≈ 5.44 µM) | 16 (≈ 43.5 µM) | > 64 | 23 | NC1CCN(c2c(F)cc3c(=O)n(N)c(=O)n(C4CCC4)c3c2Cl)C1 (stereo not given)
18 | 8 (≈ 23.7 µM) | 8 (≈ 23.7 µM) | 0.25 (≈ 0.741 µM) | 2 (≈ 5.93 µM) | 4 (≈ 11.9 µM) | 1.3 | NC1CCN(c2c(F)cc3c(=O)n(N)c(=O)n(C4CC4)c3c2F)C1 (stereo not given)
19 | 4 (≈ 12 µM) | 2 (≈ 6 µM) | 0.06 (≈ 0.18 µM) | 1 (≈ 3 µM) | 0.5 (≈ 1.5 µM) | 0.1 | Cc1c(N2CCC(N)C2)c(F)cc2c(=O)n(N)c(=O)n(C3CC3)c12 (stereo not given)
20 | 8 (≈ 22.9 µM) | 8 (≈ 22.9 µM) | 0.5 (≈ 1.43 µM) | 4 (≈ 11.4 µM) | 4 (≈ 11.4 µM) | 4.3 | COc1c(N2CCC(N)C2)c(F)cc2c(=O)n(N)c(=O)n(C3CC3)c12 (stereo not given)
21 | 32 (≈ 82.6 µM) | 32 (≈ 82.6 µM) | 0.25 (≈ 0.645 µM) | 8 (≈ 20.7 µM) | 4 (≈ 10.3 µM) | 5.2 | N[C@H]1CCN(c2c(F)cc3c(=O)n(N)c(=O)n(C4CC4)c3c2C(F)(F)F)C1
22 | 0.06 (≈ 0.166 µM) | 0.06 (≈ 0.166 µM) | 0.03 (≈ 0.083 µM) | 1 (≈ 2.77 µM) | 0.015 (≈ 0.0415 µM) | 0.2 | Cc1c(N2CC[C@@H]([C@H](C)N)C2)c(F)cc2c(=O)n(N)c(=O)n(C3CC3)c12
23 | > 64 | > 64 | 4 (≈ 11 µM) | 32 (≈ 88.1 µM) | 64 (≈ 176 µM) | 11 | CCOc1c(N2CCC(N)C2)c(F)cc2c(=O)n(N)c(=O)n(C3CC3)c12 (stereo not given)
24 | 2 (≈ 5.65 µM) | 4 (≈ 11.3 µM) | 0.13 (≈ 0.367 µM) | 0.5 (≈ 1.41 µM) | 2 (≈ 5.65 µM) | 0.4 | N[C@H]1CCN(c2c(F)cc3c(=O)n(N)c(=O)n(C4CC4)c3c2Cl)C1

From ChEMBL document CHEMBL1139087, “Structure-activity relationships of 3-aminoquinazolinediones, a new class of bacterial type-2 topoisomerase (DNA gyrase and topo IV) inhibitors” (Bioorg Med Chem Lett, 2007)
